# Reference: ChEMBL document CHEMBL5579803, “α-Amino bisphosphonate triazoles serve as GGDPS inhibitors” (Bioorg Med Chem Lett, 2024)
# Active and inactive are the calls of the source.
# Columns and labels:
# [1] = biological target: T1, Geranylgeranyl pyrophosphate synthase (Homo sapiens, UniProt O95749); test: Inhibition of GGDPS (unknown origin) using recombinant enzyme by enzyme assay
# T1 sequence (O95749 whole entry): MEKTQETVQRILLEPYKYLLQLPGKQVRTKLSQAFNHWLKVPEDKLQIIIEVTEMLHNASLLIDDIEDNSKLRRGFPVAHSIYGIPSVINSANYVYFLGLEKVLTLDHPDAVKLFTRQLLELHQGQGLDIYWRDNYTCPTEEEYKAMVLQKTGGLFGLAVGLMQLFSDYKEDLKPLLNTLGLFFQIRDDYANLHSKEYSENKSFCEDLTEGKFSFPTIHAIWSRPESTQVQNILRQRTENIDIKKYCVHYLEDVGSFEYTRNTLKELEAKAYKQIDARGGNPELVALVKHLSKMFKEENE
# [2] = biological target: T2, Geranylgeranyl pyrophosphate synthase (Homo sapiens) (UniProt O95749); test: Inhibition of GGDPS (unknown origin) using uRAP1a as substrate in RPMI-8226 cells assessed as disruption of geranylgeranylation by measuring unmodified Rap1a at 10 uM incubated for 48 hrs by immunoblot analysis; assay type: cell-based
# T2 sequence (whole entry): T1 sequence (O95749 whole entry)
# In short: (§1)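 RPMI-8226 myeloma cells exposed 48 h to varying test concentrations, with lovastatin (10 μM) as positive control. Lysates were immunoblotted with an antibody that recognises only unprenylated Rap1a, with β-tubulin as loading control. Gels are representative of three independent studies.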
# [3] = biological target: T2, Geranylgeranyl pyrophosphate synthase (Homo sapiens); test: Inhibition of GGDPS (unknown origin) using uRAP1a as substrate in RPMI-8226 cells by measuring lowest effective concentration by measuring unmodified Rap1a by immunoblot based ELISA analysis; assay type: cell-based
# In short: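 Lowest effective concentration in RPMI-8226 cells after 48 h exposure. It is defined as the lowest level giving both a visible unprenylated Rap1a band on immunoblot (β-tubulin loading control) and a statistically significant rise (p<0.05, t-test vs untreated cells) in intracellular lambda light chain by ELISA. Based on n=3 independent experiments.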
# [4] = biological target: T2, Geranylgeranyl pyrophosphate synthase (Homo sapiens); test: Inhibition of GGDPS (unknown origin) using uRAP1a as substrate in RPMI-8226 cells assessed as disruption of geranylgeranylation by measuring unmodified Rap1a at […] incubated for 48 hrs by immunoblot analysis; assay type: cell-based; settings: dose 0.25 µM
# [5] = biological target: T2, Geranylgeranyl pyrophosphate synthase (Homo sapiens); test: Inhibition of GGDPS (unknown origin) using uRAP1a as substrate in RPMI-8226 cells assessed as disruption of geranylgeranylation by measuring unmodified Rap1a at 0.5 uM incubated for 48 hrs by immunoblot analysis; assay type: cell-based
# In short: as §1
SMILES,IC50 [1] [nM],inhibition [2],MEC [3] [µM],inhibition [4],inhibition [5]
CC(C)=CCC/C(C)=C/Cn1cc(CC(N)(P(=O)(O)O)P(=O)(O)O)nn1,> 100000,inactive,–,–,–
CC(C)=CCC/C(C)=C\CCn1cc(CC(N)(P(=O)(O)O)P(=O)(O)O)nn1,49.4,–,0.25,–,–
CC(C)=CCCC(C)=CCn1cc(CC(N)(P(=O)(O)O)P(=O)(O)O)nn1,3760,–,0.5,–,Active
CC(C)=CCC/C(C)=C/CCn1cc(CC(P(=O)(O)O)P(=O)(O)O)nn1,–,–,0.03,–,–

# Results, then the compound that gave them:
IC50 [1] [nM],inhibition [2],MEC [3] [µM],inhibition [4],inhibition [5],SMILES
270,–,0.25,Active,–,CC(C)=CCC/C(C)=C\Cn1cc(CC(N)(P(=O)(O)O)P(=O)(O)O)nn1
52.1,–,1,–,–,CC(C)=CCC/C(C)=C/CCn1cc(CC(N)(P(=O)(O)O)P(=O)(O)O)nn1
